This is an account of results in ChEMBL document CHEMBL1629643, “Naturally occurring Class A ss-lactamases from the Burkholderia cepacia complex” (Antimicrob Agents Chemother, 2009).

Converted amounts (≈) assume the structure as drawn.

What all share (format): functional
Experiment [1] deals with Escherichia coli. Kind of experiment: Antimicrobial activity against Escherichia coli TOP10. In short, it runs like this: (§1)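 MICs by broth microdilution and Etest, interpreted per CLSI guidelines. Strains tested were host E. coli TOP10, and TOP10 carrying pBcSau13 (pBK-CMV vector, kanamycin-resistant) holding a Sau3AI fragment of B. cenocepacia 212 DNA that encodes PenB1.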

Experiment [2] concerns Escherichia coli. Description: Antimicrobial activity against Escherichia coli TOP10 harboring beta-lactamase PenB1. In short, it runs like this: as §1
Experiment [3] deals with Burkholderia cenocepacia. Description: Antimicrobial activity against Burkholderia cenocepacia 09-54 expressing beta-lactamase PenB2. In short, it runs like this:
(§2)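 MICs measured by broth microdilution and by Etest on clinical B. cenocepacia isolates grown for 18 h in Trypticase soy broth (30°C and 37°C). Susceptibility was read against CLSI guidelines.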

Experiment [4] has as its system Burkholderia cenocepacia. Description: Antimicrobial activity against Burkholderia cenocepacia 07-34 expressing beta-lactamase PenB1. A digest of the protocol: as §2
Experiment [5] deals with Burkholderia cenocepacia. Kind of experiment: Antimicrobial activity against Burkholderia cenocepacia 07-34 expressing beta-lactamase PenB in presence of 4 ug/ml beta-lactamase inhibitor Tazobactam. In short, it runs like this: (§3)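 Isolates were cultured for 18 h in Trypticase soy broth (30°C and 37°C), then tested by microdilution and Etest. […] MICs were interpreted using CLSI guidelines.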

The test system of experiment [6] is Burkholderia cenocepacia. Description: Antimicrobial activity against Burkholderia cenocepacia 5007902 expressing beta-lactamase PenB4 in presence of 4 ug/ml beta-lactamase inhibitor Tazobactam. A digest of the protocol: as §3
Experiment [7] deals with Escherichia coli. Kind of experiment: Antimicrobial activity against Escherichia coli TOP10 harboring beta-lactamase PenB1 in presence of 4 ug/ml beta-lactamase inhibitor Tazobactam. In short, it runs like this: (§4)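 E. coli TOP10 host, either plain or carrying the pBK-CMV clone pBcSau13 with the B. cenocepacia 212 insert. MICs by broth microdilution and Etest, read against CLSI guidelines.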

Experiment [8] concerns Burkholderia cenocepacia. Kind of experiment: Antimicrobial activity against Burkholderia cenocepacia 5007902 expressing beta-lactamase PenB4. A digest of the protocol: as §2
For experiment [9], the system named is Burkholderia cenocepacia. Kind of experiment: Antimicrobial activity against Burkholderia cenocepacia 09-54 expressing beta-lactamase PenB2 in presence of 4 ug/ml beta-lactamase inhibitor Tazobactam. In short, it runs like this:
as §3

In experiment [10] the test system is Burkholderia cenocepacia. Kind of experiment: Antimicrobial activity against Burkholderia cenocepacia 212 expressing beta-lactamase PenB3 in presence of 4 ug/ml beta-lactamase inhibitor Tazobactam. A digest of the protocol: as §3
For experiment [11], the system named is Escherichia coli. Description: Antimicrobial activity against Escherichia coli TOP10 in presence of 4 ug/ml beta-lactamase inhibitor Tazobactam. In short, it runs like this:
as §4

For experiment [12], the system named is Burkholderia cenocepacia. Description: Antimicrobial activity against Burkholderia cenocepacia 212 expressing beta-lactamase PenB3. A digest of the protocol: as §2

On to `CCN1CCN(C(=O)N[C@@H](C(=O)N[C@@H]2C(=O)N3[C@@H]2SC(C)(C)[C@@H]3C(=O)O)c2ccccc2)C(=O)C1=O` [PIPERACILLIN], for which the MIC against Escherichia coli [1] was 2 µg/mL (≈ 3.86 µM); against Escherichia coli [2] it was 8 µg/mL (≈ 15.5 µM); in the experiment on Burkholderia cenocepacia [3] it was 512 µg/mL (≈ 989 µM); against Burkholderia cenocepacia [4], 4 µg/mL (≈ 7.73 µM); in the experiment with Burkholderia cenocepacia [5], 4 µg/mL; in the experiment on Burkholderia cenocepacia [6] it was 4 µg/mL. The MIC was 4 µg/mL with Escherichia coli [7]; 4 µg/mL (≈ 7.73 µM) against Burkholderia cenocepacia [8]; 256 µg/mL in the experiment with Burkholderia cenocepacia [9]; 128 µg/mL in the experiment on Burkholderia cenocepacia [10]; 2 µg/mL with Escherichia coli [11]; 128 µg/mL (≈ 247 µM) against Burkholderia cenocepacia [12].
